Test results taken from ChEMBL document CHEMBL1157540, “2-Arylthiomorpholine derivatives as potent and selective monoamine oxidase B inhibitors” (Bioorg Med Chem, 2010).

Experiments:
[1] = target: T1, Amine oxidase [flavin-containing] B (Rattus norvegicus, UniProt P19643); assay: Inhibition of MAOB in rat brain mitochondrial suspension; type: tissue-based
T1 sequence (P19643 whole entry): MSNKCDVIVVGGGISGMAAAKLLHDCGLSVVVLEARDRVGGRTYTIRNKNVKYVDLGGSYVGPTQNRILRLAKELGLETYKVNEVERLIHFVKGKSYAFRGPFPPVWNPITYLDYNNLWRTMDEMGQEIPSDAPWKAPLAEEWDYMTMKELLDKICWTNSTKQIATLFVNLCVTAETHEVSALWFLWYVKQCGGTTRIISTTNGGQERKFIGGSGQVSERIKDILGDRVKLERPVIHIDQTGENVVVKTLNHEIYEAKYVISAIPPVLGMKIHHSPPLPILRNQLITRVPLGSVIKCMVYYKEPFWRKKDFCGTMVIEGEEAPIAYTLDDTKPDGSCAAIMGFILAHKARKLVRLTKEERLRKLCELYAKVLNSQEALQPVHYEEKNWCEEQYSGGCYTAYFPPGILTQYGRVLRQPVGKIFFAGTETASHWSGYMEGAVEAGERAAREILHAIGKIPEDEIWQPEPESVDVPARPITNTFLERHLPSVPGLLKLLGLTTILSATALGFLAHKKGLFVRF
Summary of the method: (§1)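 Rat brain mitochondria; MAO-A substrate 5-HT, MAO-B substrate DMAPEA; metabolites measured by HPLC with electrochemical detection. Percent inhibition relative to enzyme treated alike without inhibitor; IC50 from inhibition vs –log concentration (mean ± SD, at least two independent experiments, each in triplicate). Ki by Cheng–Prusoff with Km 100 μM (5-HT, MAO-A) and 5 μM (DMAPEA, MAO-B).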

[2] = species on record: Rattus norvegicus; assay: Selectivity ratio of Ki for rat MAOA to Ki for rat MAOB
Summary of the method: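 Ki(rMAO-A)/Ki(rMAO-B), each from rat brain mitochondrial IC50 by Cheng–Prusoff (5-HT for MAO-A, Km 100 μM; DMAPEA for MAO-B, Km 5 μM; HPLC-electrochemical detection).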

[3] = target: T2, Amine oxidase [flavin-containing] A (Rattus norvegicus, UniProt P21396); assay: Inhibition of MAOA in rat brain mitochondrial suspension; type: tissue-based; summary of the method: as §1
T2 sequence (P21396 whole entry): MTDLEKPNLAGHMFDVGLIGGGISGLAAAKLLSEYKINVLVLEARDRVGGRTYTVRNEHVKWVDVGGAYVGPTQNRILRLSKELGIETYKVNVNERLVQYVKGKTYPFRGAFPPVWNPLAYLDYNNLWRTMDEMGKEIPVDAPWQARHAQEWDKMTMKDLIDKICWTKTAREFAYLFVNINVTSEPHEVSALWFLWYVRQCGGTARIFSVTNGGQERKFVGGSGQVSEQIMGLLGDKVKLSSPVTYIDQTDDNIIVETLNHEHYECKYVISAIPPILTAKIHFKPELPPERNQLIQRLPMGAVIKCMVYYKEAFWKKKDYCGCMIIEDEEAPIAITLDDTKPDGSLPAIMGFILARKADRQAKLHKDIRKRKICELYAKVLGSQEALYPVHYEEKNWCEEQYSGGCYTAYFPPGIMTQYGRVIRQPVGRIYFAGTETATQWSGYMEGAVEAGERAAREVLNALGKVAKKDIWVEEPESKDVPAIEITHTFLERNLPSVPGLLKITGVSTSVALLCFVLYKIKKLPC

[4] = target: T3, Amine oxidase [flavin-containing] A (Homo sapiens, UniProt P21397); assay: Inhibition of human recombinant MAOA by spectrophotometrically
T3 sequence (P21397 whole entry): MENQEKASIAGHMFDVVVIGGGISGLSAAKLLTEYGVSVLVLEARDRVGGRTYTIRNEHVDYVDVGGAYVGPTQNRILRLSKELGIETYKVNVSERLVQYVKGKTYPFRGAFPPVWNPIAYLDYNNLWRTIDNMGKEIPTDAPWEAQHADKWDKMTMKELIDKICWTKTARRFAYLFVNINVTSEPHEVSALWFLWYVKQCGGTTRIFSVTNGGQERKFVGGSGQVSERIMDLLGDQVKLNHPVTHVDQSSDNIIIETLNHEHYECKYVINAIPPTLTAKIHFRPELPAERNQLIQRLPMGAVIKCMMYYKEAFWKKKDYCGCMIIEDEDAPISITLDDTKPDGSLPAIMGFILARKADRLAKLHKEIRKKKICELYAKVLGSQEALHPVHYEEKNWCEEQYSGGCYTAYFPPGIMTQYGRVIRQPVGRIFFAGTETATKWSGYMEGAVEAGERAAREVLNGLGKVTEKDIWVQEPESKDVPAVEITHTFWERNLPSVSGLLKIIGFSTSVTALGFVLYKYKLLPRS
Summary of the method: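 Purified human recombinant MAO-A; initial oxidation rates read spectrophotometrically at 30 °C in 50 mM potassium phosphate pH 7.4 with 0.05% Triton X-100. Kynuramine 0.1–0.9 mM at six inhibitor concentrations spanning 10-fold; product followed at 314 nm. Ki taken directly from full kinetic analysis; errors from a single kinetic analysis.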

[5] = target: T4, Amine oxidase [flavin-containing] B (Homo sapiens, UniProt P27338); assay: Inhibition of human recombinant MAOB by spectrophotometrically
T4 sequence (P27338 whole entry): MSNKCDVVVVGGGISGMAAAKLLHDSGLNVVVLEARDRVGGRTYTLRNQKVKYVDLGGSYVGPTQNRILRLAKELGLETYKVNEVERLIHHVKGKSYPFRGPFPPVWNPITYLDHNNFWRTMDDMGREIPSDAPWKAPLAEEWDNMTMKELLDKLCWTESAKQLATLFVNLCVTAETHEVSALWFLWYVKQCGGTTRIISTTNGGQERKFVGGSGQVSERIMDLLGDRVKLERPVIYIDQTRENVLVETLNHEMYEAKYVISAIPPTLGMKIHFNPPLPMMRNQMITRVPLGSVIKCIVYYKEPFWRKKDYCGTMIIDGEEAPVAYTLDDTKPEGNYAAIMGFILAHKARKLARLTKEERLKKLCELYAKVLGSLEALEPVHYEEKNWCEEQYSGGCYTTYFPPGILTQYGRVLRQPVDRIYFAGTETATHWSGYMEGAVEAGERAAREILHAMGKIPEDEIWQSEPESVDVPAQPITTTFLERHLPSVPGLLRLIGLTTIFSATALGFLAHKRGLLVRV
Summary of the method: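 Purified human recombinant MAO-B; benzylamine substrate in 50 mM Hepes pH 7.5 with 0.5% (w/v) reduced Triton X-100 at 25 °C. Benzaldehyde formation monitored at 250 nm. Ki from full kinetic determinations (initial velocities at varied inhibitor levels; Lineweaver–Burk analysis).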

[6] = species on record: Homo sapiens; assay: Selectivity ratio of Ki for human MAOA to Ki for human MAOB

| SMILES | Ki [1] | Ratio Ki [2] | Ki [3] | Ki [4] | Ki [5] | Ratio Ki [6] |
| --- | --- | --- | --- | --- | --- | --- |
| O=C1CSC(c2ccccc2)CN1 (racemic) | 9.58 µM | 1 | 9.19 µM | > 100 µM | > 100 µM |  |
| CCOc1ccc(C2CNC(=O)CS2)cc1 (racemic) | 3.4 µM | 3.6 | 12.3 µM | 60 µM | 16.9 µM | 3.5 |
| CCCOc1ccc(C2CNC(=O)CS2)cc1 (racemic) | 1.49 µM | 6 | 8.68 µM | 40 µM | 2.4 µM | 16.7 |
| c1ccc(C2CNCCS2)cc1 (racemic) | 2.23 µM | 5 | 10.6 µM | > 100 µM | > 100 µM |  |
| CCCCOc1ccc(C2CNC(=O)CS2)cc1 (racemic) | 0.16 µM | 318 | 50.9 µM | 10 µM | 0.46 µM | 22 |
| CCCCOc1ccc(C2CNCCS2)cc1 (racemic) | 0.27 µM | 52 | 14.1 µM | 2.5 µM | 0.068 µM | 37 |
| O=C1CSC(c2ccc(OCc3ccccc3)cc2)CN1 (racemic) | 0.074 µM | 373 | 27.5 µM | > 100 µM | 0.048 µM | > 2000 |
| COc1ccc(C2CNC(=O)CS2)cc1 (racemic) | 13.6 µM | 0.68 | 9.28 µM | > 100 µM | > 100 µM |  |
| CCCOc1ccc(C2CNCCS2)cc1 (racemic) | 0.98 µM | 4 | 3.69 µM | 6.62 µM | 0.13 µM | 51 |
| COc1ccc(C2CNCCS2)cc1 (racemic) | 3.85 µM | 1.7 | 6.39 µM | 16.2 µM | > 100 µM |  |
| C[C@H](N)Cc1ccccc1 [DEXTROAMPHETAMINE] | > 100 µM | > 0.12 | 12.2 µM | 14.4 µM | 280 µM | 0.05 |
| CCOc1ccc(C2CNCCS2)cc1 (racemic) | 2.17 µM | 1 | 2.17 µM | 9.6 µM | 2.1 µM | 5 |
| c1ccc(COc2ccc(C3CNCCS3)cc2)cc1 (racemic) | 0.13 µM | 146 | 19 µM | > 100 µM | 0.038 µM | > 2600 |
